{
  "source": "ChEMBL document CHEMBL5329211",
  "about": "“Selective isoxazolopyrimidine PAT1 (SLC26A6) inhibitors for therapy of intestinal disorders” (RSC Med Chem, 2023)",
  "key": {"Pendrin (Homo sapiens)": {"molecular_target": "T1, Pendrin (Homo sapiens) (UniProt O43511)", "T1 sequence (whole entry)": "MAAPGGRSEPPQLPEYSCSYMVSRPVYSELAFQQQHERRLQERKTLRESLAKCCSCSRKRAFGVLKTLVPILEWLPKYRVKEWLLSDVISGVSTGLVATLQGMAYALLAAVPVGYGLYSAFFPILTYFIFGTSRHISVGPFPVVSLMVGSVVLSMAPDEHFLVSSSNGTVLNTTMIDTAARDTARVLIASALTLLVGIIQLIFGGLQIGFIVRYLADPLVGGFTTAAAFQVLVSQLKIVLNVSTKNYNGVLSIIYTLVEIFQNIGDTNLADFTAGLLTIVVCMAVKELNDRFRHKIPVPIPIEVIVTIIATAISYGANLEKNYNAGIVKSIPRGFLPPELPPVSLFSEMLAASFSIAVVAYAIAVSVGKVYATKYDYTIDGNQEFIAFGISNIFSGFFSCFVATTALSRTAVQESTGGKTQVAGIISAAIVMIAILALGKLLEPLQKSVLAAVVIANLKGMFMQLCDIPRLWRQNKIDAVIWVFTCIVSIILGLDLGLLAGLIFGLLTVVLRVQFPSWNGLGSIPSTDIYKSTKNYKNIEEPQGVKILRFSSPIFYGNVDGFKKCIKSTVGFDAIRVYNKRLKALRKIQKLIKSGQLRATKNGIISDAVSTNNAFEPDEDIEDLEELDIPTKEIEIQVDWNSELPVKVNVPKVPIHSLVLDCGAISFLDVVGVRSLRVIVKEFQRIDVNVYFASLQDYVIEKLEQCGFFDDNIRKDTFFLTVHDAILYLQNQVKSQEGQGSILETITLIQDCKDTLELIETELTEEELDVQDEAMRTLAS", "assay": "Inhibition of SLC26A4 (unknown origin) expressed in rat FRT cells coexpressing YFP halide-sensing protein assessed as iodide-chloride exchange at 25 uM incubated for 2 sec by fluorescence quenching analysis", "assay_type": "cell-based"}, "[1]": {"molecular_target": "T2, Solute carrier family 26 member 9 (Homo sapiens) (UniProt Q7LBE3)", "T2 sequence (whole entry)": "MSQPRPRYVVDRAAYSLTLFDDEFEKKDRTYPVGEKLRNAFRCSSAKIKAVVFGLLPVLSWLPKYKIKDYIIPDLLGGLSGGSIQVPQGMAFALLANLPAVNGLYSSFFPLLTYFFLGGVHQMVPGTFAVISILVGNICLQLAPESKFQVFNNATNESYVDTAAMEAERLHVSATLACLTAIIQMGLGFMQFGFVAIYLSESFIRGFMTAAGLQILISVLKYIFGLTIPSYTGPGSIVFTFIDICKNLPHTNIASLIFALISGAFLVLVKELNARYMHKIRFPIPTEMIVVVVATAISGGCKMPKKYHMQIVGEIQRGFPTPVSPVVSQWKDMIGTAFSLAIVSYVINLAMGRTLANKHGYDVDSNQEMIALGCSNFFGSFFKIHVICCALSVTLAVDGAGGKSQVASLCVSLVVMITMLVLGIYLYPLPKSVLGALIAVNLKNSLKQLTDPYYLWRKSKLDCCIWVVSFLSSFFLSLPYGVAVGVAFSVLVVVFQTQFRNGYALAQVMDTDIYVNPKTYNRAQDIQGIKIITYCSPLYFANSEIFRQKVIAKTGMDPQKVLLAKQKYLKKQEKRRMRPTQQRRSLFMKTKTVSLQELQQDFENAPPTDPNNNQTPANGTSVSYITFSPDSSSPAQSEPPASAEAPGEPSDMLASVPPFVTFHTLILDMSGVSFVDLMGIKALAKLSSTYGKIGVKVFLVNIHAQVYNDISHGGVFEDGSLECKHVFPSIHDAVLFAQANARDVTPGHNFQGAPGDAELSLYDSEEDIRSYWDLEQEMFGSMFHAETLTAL", "assay": "Inhibition of SLC26A9 (unknown origin) expressed in rat FRT cells coexpressing YFP halide-sensing protein assessed as iodide-chloride exchange at 25 uM incubated for 2 sec by fluorescence quenching analysis", "assay_type": "cell-based"}, "Mus musculus": {"system": "Mus musculus", "assay": "In vivo inhibition of PAT1 in intestinal closed-loop CD-1 mouse model assessed as reduction in loop fluid volume in ileum measured for 30 mins", "assay_type": "functional, organism-based", "outline": "(§1)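 Mice (wild-type CD1 or homozygous F508del CF, 10-16 wk, both sexes) fasted 24 h with free access to 5% dextrose water. Under isoflurane at 36-38 °C, 2-3 ileal loops (2-3 cm) were tied off and injected with 100 µL PBS pH 7.4 containing 30 µM inhibitor, 10 µM tenapanor or 0.1% DMSO vehicle. Loops removed at 0 or 30 min in separate mice; length and weight measured for fluid absorption. One-way ANOVA with Newman-Keuls.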"}, "[2]": {"assay": "In vivo inhibition of PAT1 in intestinal closed-loop CD-1 mouse model assessed as reduction in loop weight/length ratio in ileum measured for 30 mins", "assay_type": "functional", "conditions": "0.5 h", "outline": "as §1"}, "[3]": {"molecular_target": "Cystic fibrosis transmembrane conductance regulator (Homo sapiens) (UniProt P13569)", "sequence (P13569 whole entry, looked up)": "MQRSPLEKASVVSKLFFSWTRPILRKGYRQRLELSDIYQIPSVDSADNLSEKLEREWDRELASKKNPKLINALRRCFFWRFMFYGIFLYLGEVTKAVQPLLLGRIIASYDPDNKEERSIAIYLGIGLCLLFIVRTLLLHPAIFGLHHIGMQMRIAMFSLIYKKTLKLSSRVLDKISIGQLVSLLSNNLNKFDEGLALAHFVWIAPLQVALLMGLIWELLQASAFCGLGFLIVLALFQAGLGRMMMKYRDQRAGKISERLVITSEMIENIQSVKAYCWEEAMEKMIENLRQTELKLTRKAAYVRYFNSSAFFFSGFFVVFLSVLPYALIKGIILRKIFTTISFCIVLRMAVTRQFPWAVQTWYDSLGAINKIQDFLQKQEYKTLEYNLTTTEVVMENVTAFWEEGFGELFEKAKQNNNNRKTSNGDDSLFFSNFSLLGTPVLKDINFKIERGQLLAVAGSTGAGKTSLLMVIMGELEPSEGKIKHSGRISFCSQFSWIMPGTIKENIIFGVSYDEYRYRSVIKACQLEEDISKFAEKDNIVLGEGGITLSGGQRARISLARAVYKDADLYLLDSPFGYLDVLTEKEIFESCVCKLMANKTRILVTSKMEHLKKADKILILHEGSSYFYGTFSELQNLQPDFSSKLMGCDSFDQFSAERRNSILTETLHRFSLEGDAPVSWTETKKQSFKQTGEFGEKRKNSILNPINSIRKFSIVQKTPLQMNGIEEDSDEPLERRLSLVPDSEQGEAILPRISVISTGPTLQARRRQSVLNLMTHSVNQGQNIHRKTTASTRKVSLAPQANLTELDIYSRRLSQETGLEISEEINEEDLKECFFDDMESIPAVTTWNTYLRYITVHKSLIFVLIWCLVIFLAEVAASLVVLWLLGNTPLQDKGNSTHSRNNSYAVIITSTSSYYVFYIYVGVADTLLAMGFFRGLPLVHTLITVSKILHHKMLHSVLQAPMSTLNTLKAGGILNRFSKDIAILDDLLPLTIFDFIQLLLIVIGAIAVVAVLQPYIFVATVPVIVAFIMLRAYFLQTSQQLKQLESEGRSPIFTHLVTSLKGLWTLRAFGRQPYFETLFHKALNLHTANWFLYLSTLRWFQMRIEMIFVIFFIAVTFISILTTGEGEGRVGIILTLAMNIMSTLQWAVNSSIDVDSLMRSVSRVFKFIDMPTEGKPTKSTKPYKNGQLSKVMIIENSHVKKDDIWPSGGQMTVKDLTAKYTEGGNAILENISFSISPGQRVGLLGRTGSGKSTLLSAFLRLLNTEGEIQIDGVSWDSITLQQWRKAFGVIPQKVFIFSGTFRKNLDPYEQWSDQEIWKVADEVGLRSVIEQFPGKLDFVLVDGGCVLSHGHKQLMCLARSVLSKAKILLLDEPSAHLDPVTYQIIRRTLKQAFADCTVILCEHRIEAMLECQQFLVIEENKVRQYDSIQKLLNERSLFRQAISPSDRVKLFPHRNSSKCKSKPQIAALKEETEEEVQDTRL", "assay": "Inhibition of CFTR (unknown origin)"}, "[4]": {"assay": "Cytotoxicity against rat FRT cells assessed as reduction in cell viability at 10 uM incubated for 24 hrs by alamar blue staining based analysis", "assay_type": "toxicity", "outline": "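FRT cells seeded 20,000/well and grown 24 h, then exposed to compound at 10 μM for 24 h. Vehicle control 0.1% DMSO, positive control 20% DMSO. Viability read by Alamar Blue.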"}},
  "note": "Activity calls are given as the source filed them. The calls are words filed in the database; no cut-off is given here.",
  "data": [
    {"smiles": "CCOC(=O)c1nc(N(C)Cc2ccccc2)c2c(C)noc2n1", "values": [
      {"measurement": "inhibition", "setting": "Pendrin (Homo sapiens)", "value": "inactive"},
      {"measurement": "inhibition", "setting": "[1]", "value": "inactive"},
      {"measurement": "inhibition", "setting": "Mus musculus", "value": "Active"},
      {"measurement": "inhibition (INH)", "setting": "[2]", "value": ">90", "unit": "%"},
      {"measurement": "inhibition", "setting": "[3]", "value": "inactive"},
      {"measurement": "Activity", "setting": "[4]", "value": "Non-Toxic"}
    ]}
  ]
}
